Reference: ChEMBL document CHEMBL4316612, “Synthesis of novel dihydrotriazine derivatives bearing 1,3-diaryl pyrazole moieties as potential antibacterial agents” (Bioorg Med Chem Lett, 2019)
Converted amounts (≈) assume the structure as drawn.

Tests used:
Type in all cases: functional
Escherichia coli = test: Antibacterial activity against Escherichia coli KCTC 1924 after 24 hrs by microtiter ELISA; settings: KCTC 1924, 24 h
Procedure, shortened: (§1)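 Two-fold serial broth dilution in Mueller-Hinton broth, final 64-0.25 µg/mL; compounds in DMSO (final ≤0.05%). Mid-log cultures diluted 1000-fold, inoculum 10^5 CFU/mL; oxacillin and norfloxacin as positive controls. After 24 h at 37 °C, growth read at 650 nm on a microtiter ELISA reader; MIC = lowest level giving complete growth inhibition. Run three times.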

Candida albicans = test: Antifungal activity against Candida albicans 7535 after 24 hrs by microtiter ELISA; settings: Candida albicans, 7535, 24 h; procedure, shortened: as §1
Staphylococcus aureus [1] = test: Antibacterial activity against methicillin-resistant Staphylococcus aureus CCARM 3506 after 24 hrs by microtiter ELISA; settings: CCARM 3506, 24 h
Procedure, shortened: (§2)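 Broth microdilution MIC. Bacteria grown to mid-log phase in Mueller-Hinton broth, diluted 1000-fold, and inoculated at 10^5 CFU/mL. Compounds in DMSO (final ≤0.05%) were given as two-fold serial dilutions, final 64-0.25 µg/mL. Plates were incubated 24 h at 37 °C and growth read at 650 nm. MIC is the lowest concentration giving complete growth inhibition. Three independent experiments; oxacillin and norfloxacin served as positive controls.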

Staphylococcus aureus [2] = test: Antibacterial activity against quinolone-resistant Staphylococcus aureus CCARM 3505 after 24 hrs by microtiter ELISA; settings: CCARM 3505, 24 h; procedure, shortened: as §2
Streptococcus mutans = test: Antibacterial activity against Streptococcus mutans 3289 after 24 hrs by microtiter ELISA; settings: Streptococcus mutans, 3289, 24 h; procedure, shortened: as §1
Staphylococcus aureus [3] = test: Antibacterial activity against Staphylococcus aureus RN4220 after 24 hrs by microtiter ELISA; settings: RN4220, 24 h; procedure, shortened: as §2
Staphylococcus aureus [4] = test: Antibacterial activity against methicillin-resistant Staphylococcus aureus CCARM 3167 after 24 hrs by microtiter ELISA; settings: CCARM 3167, 24 h; procedure, shortened: as §2
Staphylococcus aureus [5] = test: Antibacterial activity against quinolone-resistant Staphylococcus aureus CCARM 3519 after 24 hrs by microtiter ELISA; settings: CCARM 3519, 24 h; procedure, shortened: as §2

Compound | MIC (Escherichia coli) [mg/L] | MIC (Candida albicans) [mg/L] | MIC (Staphylococcus aureus [1]) [mg/L] | MIC (Staphylococcus aureus [2]) [mg/L] | MIC (Streptococcus mutans) [mg/L] | MIC (Staphylococcus aureus [3]) [mg/L] | MIC (Staphylococcus aureus [4]) [mg/L] | MIC (Staphylococcus aureus [5]) [mg/L]
CN(C)C1=NC(c2cn(-c3ccc([N+](=O)[O-])cc3[N+](=O)[O-])nc2-c2ccccc2)N=C(N)N1 (stereo unspecified) | 32 (≈ 71.2 µM) | 32 (≈ 71.2 µM) | 64 (≈ 142 µM) | 32 (≈ 71.2 µM) | 64 (≈ 142 µM) | 32 (≈ 71.2 µM) | 32 (≈ 71.2 µM) | 64 (≈ 142 µM)
Cc1onc(-c2ccccc2)c1C(=O)N[C@@H]1C(=O)N2[C@@H]1SC(C)(C)[C@@H]2C(=O)O [OXACILLIN] | – | – | > 64 | 1 (≈ 2.49 µM) | – | – | > 64 | 1 (≈ 2.49 µM)
Cc1ccc(-c2nn(-c3ccc([N+](=O)[O-])cc3[N+](=O)[O-])cc2C2N=C(N)NC(N(C)C)=N2)cc1 (stereo unspecified) | 16 (≈ 34.5 µM) | 64 (≈ 138 µM) | 8 (≈ 17.3 µM) | 8 (≈ 17.3 µM) | 16 (≈ 34.5 µM) | 16 (≈ 34.5 µM) | 8 (≈ 17.3 µM) | 16 (≈ 34.5 µM)
CN(C)C1=NC(c2cn(-c3ccc([N+](=O)[O-])cc3[N+](=O)[O-])nc2-c2ccccc2F)N=C(N)N1 (stereo unspecified) | 32 (≈ 68.5 µM) | 32 (≈ 68.5 µM) | 32 (≈ 68.5 µM) | 64 (≈ 137 µM) | 64 (≈ 137 µM) | 64 (≈ 137 µM) | 64 (≈ 137 µM) | 64 (≈ 137 µM)
Cc1ccc(-c2nn(-c3ccccc3)cc2C2N=C(N)NC(N(C)C)=N2)cc1 (stereo unspecified) | 32 (≈ 85.7 µM) | 32 (≈ 85.7 µM) | 32 (≈ 85.7 µM) | 64 (≈ 171 µM) | 64 (≈ 171 µM) | 32 (≈ 85.7 µM) | 16 (≈ 42.8 µM) | 64 (≈ 171 µM)
CN(C)C1=NC(c2cn(-c3ccccc3)nc2-c2ccc(Cl)cc2)N=C(N)N1 (stereo unspecified) | 8 (≈ 20.3 µM) | 8 (≈ 20.3 µM) | 8 (≈ 20.3 µM) | 16 (≈ 40.6 µM) | 32 (≈ 81.2 µM) | 8 (≈ 20.3 µM) | 16 (≈ 40.6 µM) | 16 (≈ 40.6 µM)
NC1=NC(c2cn(-c3ccccc3)nc2-c2ccc(Cl)cc2)N=C(N2CCOCC2)N1 (stereo unspecified) | 16 (≈ 36.7 µM) | 16 (≈ 36.7 µM) | 16 (≈ 36.7 µM) | 16 (≈ 36.7 µM) | 32 (≈ 73.4 µM) | 16 (≈ 36.7 µM) | 16 (≈ 36.7 µM) | 16 (≈ 36.7 µM)
NC1=NC(c2cn(-c3ccc([N+](=O)[O-])cc3[N+](=O)[O-])nc2-c2ccc(Br)cc2)N=C(N2CCOCC2)N1 (stereo unspecified) | 8 (≈ 14 µM) | 8 (≈ 14 µM) | 4 (≈ 7.01 µM) | 8 (≈ 14 µM) | 16 (≈ 28.1 µM) | 8 (≈ 14 µM) | 8 (≈ 14 µM) | 8 (≈ 14 µM)
CN(C)C1=NC(c2cn(-c3ccccc3)nc2-c2ccccc2)N=C(N)N1 (stereo unspecified) | 64 (≈ 178 µM) | > 64 | 32 (≈ 89 µM) | 32 (≈ 89 µM) | > 64 | 32 (≈ 89 µM) | 32 (≈ 89 µM) | 64 (≈ 178 µM)
CN(C)C1=NC(c2cn(-c3ccc([N+](=O)[O-])cc3[N+](=O)[O-])nc2-c2ccc(Br)cc2)N=C(N)N1 (stereo unspecified) | 8 (≈ 15.1 µM) | 8 (≈ 15.1 µM) | 4 (≈ 7.57 µM) | 4 (≈ 7.57 µM) | 16 (≈ 30.3 µM) | 8 (≈ 15.1 µM) | 8 (≈ 15.1 µM) | 8 (≈ 15.1 µM)
CN(C)C1=NC(c2cn(-c3ccc([N+](=O)[O-])cc3[N+](=O)[O-])nc2-c2ccccc2[N+](=O)[O-])N=C(N)N1 (stereo unspecified) | > 64 | > 64 | > 64 | > 64 | > 64 | > 64 | > 64 | > 64
CN(C)C1=NC(c2cn(-c3ccccc3)nc2-c2ccc(Br)cc2)N=C(N)N1 (stereo unspecified) | 8 (≈ 18.3 µM) | 8 (≈ 18.3 µM) | 4 (≈ 9.13 µM) | 16 (≈ 36.5 µM) | 16 (≈ 36.5 µM) | 8 (≈ 18.3 µM) | 4 (≈ 9.13 µM) | 16 (≈ 36.5 µM)
Cc1ccc(-c2nn(-c3ccccc3)cc2C2N=C(N)NC(N3CCOCC3)=N2)cc1 (stereo unspecified) | 64 (≈ 154 µM) | 64 (≈ 154 µM) | 32 (≈ 77 µM) | 64 (≈ 154 µM) | 64 (≈ 154 µM) | 64 (≈ 154 µM) | 32 (≈ 77 µM) | 64 (≈ 154 µM)
NC1=NC(c2cn(-c3ccc([N+](=O)[O-])cc3[N+](=O)[O-])nc2-c2ccccc2Cl)N=C(N2CCOCC2)N1 (stereo unspecified) | 64 (≈ 122 µM) | 64 (≈ 122 µM) | 32 (≈ 60.8 µM) | 32 (≈ 60.8 µM) | 64 (≈ 122 µM) | 32 (≈ 60.8 µM) | 32 (≈ 60.8 µM) | 64 (≈ 122 µM)
NC1=NC(c2cn(-c3ccccc3)nc2-c2cccc(Cl)c2)N=C(N2CCOCC2)N1 (stereo unspecified) | 16 (≈ 36.7 µM) | 16 (≈ 36.7 µM) | 16 (≈ 36.7 µM) | 16 (≈ 36.7 µM) | 32 (≈ 73.4 µM) | 16 (≈ 36.7 µM) | 16 (≈ 36.7 µM) | 16 (≈ 36.7 µM)
